In ChEMBL document CHEMBL3425488, “Novel histone deacetylase inhibitors induce growth arrest, apoptosis, and differentiation in sarcoma cancer stem cells” (J Med Chem, 2015):
Calls of active or inactive are those of the source. The rule behind the calls is not given here.

Assays:
[1] = Cytotoxicity against human MG63 cells assessed as inhibition of cell viability after 72 hrs by MTT assay; format: functional, MG-63
In short: (§1)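 Stem-like cells were taken from sarcosphere cultures and exposed for 72 h to concentrations from 100 μM down to 0.1 μM. Viability was compared with cells given DMSO vehicle alone. IC50 was calculated by linear regression of the dose-response curves.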

[2] = Cytotoxicity against human SK-ES-1 cells assessed as inhibition of cell viability after 72 hrs by MTT assay; format: functional, SK-ES1; in short: as §1
HOS = assay: Cytotoxicity against HOS cells assessed as cell viability at 10 to 100 uM after 72 hrs by MTT assay; format: functional, cell-based; conditions: Homo sapiens
MG-63 = assay: Cytotoxicity against human MG63 cells assessed as cell viability at 10 to 100 uM after 72 hrs by MTT assay; format: functional, cell-based
In short: (§2)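 Sarcosphere-derived CSC cultures exposed 72 h to concentrations from 100 μM down to 0.1 μM. Viability compared with DMSO-only treated cells. IC50 calculated by linear regression.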

RD = assay: Cytotoxicity against human RD cells assessed as cell viability at 10 to 100 uM after 72 hrs by MTT assay; format: functional, cell-based
A204 = assay: Cytotoxicity against human A204 cells assessed as cell viability at 10 to 100 uM after 72 hrs by MTT assay; format: functional, cell-based
SK-ES1 = assay: Cytotoxicity against human SK-ES-1 cells assessed as cell viability at 10 to 100 uM after 72 hrs by MTT assay; format: functional, cell-based; in short: as §2
A673 = assay: Cytotoxicity against human A673 cells assessed as cell viability at 10 to 100 uM after 72 hrs by MTT assay; format: functional, cell-based; in short: as §2

Cn1c(/C=C/C(=O)NO)ccc1/C=C/C(=O)c1cccc(F)c1
INH [1]: 38.3 µM | INH [2]: 50.7 µM

O=c1nc2oc3ccc4ccccc4c3cc-2c(=O)n1-c1ccccc1
Activity (HOS): Active | Activity (MG-63): Active | Activity (RD): Active | Activity (A204): Active | Activity (SK-ES1): Active | Activity (A673): Active
